Reference: ChEMBL document CHEMBL4152337, “Novel indolo-sophoridinic scaffold as Topo I inhibitors: Design, synthesis and biological evaluation as anticancer agents” (Eur J Med Chem, 2018)
Activity calls are given as the source filed them. The calls are words filed in the database; no cut-off is given here.

Assays:
HepG2 = assay: Cytotoxicity against human HepG2 cells assessed as reduction in cell viability after 48 hrs by MTT assay; assay type: functional, cell-based; details: HepG2, 48 h
Method in brief: (§1)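 Cells at 3–4 × 10⁴/mL in DMEM + 10% FBS, pre-incubated 24 h in 5% CO₂. Then exposed 48 h to serial dilutions at 1, 5, 10, 20 and 50 µM; final DMSO <0.1%. MTT (5 mg/mL solution) added for 4 h at 37 °C, supernatant removed, formazan dissolved in DMSO, colorimetric read-out.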

CNE-2 = assay: Cytotoxicity against human CNE2 cells assessed as reduction in cell viability after 48 hrs by MTT assay; assay type: functional, cell-based; details: CNE-2, 48 h; method in brief: as §1
A549 = assay: Cytotoxicity against human A549 cells assessed as reduction in cell viability after 48 hrs by MTT assay; assay type: functional, cell-based; details: A549, 48 h; method in brief: as §1
[1] = target: T1, DNA topoisomerase 1 (Homo sapiens) (UniProt P11387); assay: Inhibition of recombinant human topoisomerase-1-mediated relaxation of supercoiled pBR322 DNA at 500 uM after 30 mins by ethidium bromide staining based assay
T1 sequence (whole entry): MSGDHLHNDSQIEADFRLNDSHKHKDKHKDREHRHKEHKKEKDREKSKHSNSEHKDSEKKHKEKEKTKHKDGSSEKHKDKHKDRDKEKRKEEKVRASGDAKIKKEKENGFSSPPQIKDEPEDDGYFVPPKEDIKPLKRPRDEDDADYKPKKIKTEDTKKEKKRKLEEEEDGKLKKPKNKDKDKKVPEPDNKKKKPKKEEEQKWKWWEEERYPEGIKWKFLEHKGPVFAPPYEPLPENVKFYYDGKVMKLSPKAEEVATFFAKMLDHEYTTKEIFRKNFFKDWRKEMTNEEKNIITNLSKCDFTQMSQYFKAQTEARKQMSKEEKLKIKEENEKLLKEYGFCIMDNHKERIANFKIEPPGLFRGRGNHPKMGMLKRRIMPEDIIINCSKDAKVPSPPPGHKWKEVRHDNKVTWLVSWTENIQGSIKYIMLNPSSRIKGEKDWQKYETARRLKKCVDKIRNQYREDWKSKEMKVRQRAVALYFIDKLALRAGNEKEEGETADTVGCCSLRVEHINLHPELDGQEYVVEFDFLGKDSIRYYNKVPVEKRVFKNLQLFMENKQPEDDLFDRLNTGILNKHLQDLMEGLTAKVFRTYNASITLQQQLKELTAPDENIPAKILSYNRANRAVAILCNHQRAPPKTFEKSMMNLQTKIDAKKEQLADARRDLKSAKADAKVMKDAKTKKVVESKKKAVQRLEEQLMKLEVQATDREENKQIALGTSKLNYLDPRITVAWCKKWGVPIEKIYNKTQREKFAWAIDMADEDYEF
Method in brief: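 Reactions stopped with loading buffer containing 0.5% SDS, bromophenol blue and 15% glycerol. Products run on a horizontal 0.8% agarose gel in 1× TAE at 4 V/cm for 40 min at room temperature. Gel stained with ethidium bromide and imaged.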

Compound | IC50 (HepG2) [µM] | IC50 (CNE-2) [µM] | IC50 (A549) [µM] | inhibition [1]
CC[C@@]1(O)C(=O)OCc2c1cc1n(c2=O)Cc2cc3ccccc3nc2-1 [CAMPTOTHECIN] | 13.2 | 0.1 | 5.5 | –
OCCCC[C@@H]1[C@H]2CCCN3CCC[C@H](CN1Cc1cn(Cc4ccccc4)c4ccccc14)[C@@H]23 | 2.3 | 2.2 | 33.7 | Active
COC(=O)CCC[C@@H]1[C@H]2CCCN3CCC[C@H](CN1Cc1c[nH]c4ccc(Cl)cc14)[C@@H]23 | > 50 | 17.9 | > 50 | –
COC(=O)CCC[C@@H]1[C@H]2CCCN3CCC[C@H](CN1Cc1cn(Cc4ccc(Cl)cc4)c4ccc(F)cc14)[C@@H]23 | 7.3 | 6.1 | 10.6 | –
COC(=O)CCC[C@@H]1[C@H]2CCCN3CCC[C@H](CN1Cc1cn(C)c4ccccc14)[C@@H]23 | 15.2 | 43.4 | 42.8 | –
COC(=O)CCC[C@@H]1[C@H]2CCCN3CCC[C@H](CN1Cc1c[nH]c4ccc(F)cc14)[C@@H]23 | > 50 | > 50 | > 50 | –
COC(=O)CCC[C@@H]1[C@H]2CCCN3CCC[C@H](CN1Cc1cn(Cc4ccc(Br)cc4)c4ccccc14)[C@@H]23 | 4.8 | 4.3 | 3.5 | –
COC(=O)CCC[C@@H]1[C@H]2CCCN3CCC[C@H](CN1Cc1c[nH]c4ccc([N+](=O)[O-])cc14)[C@@H]23 | > 50 | > 50 | > 50 | –
COC(=O)CCC[C@@H]1[C@H]2CCCN3CCC[C@H](CN1Cc1c[nH]c4ccc(C)cc14)[C@@H]23 | 23.8 | 49.4 | > 50 | –
COC(=O)CCC[C@@H]1[C@H]2CCCN3CCC[C@H](CN1Cc1c[nH]c4ccc(OC)cc14)[C@@H]23 | > 50 | > 50 | > 50 | –
COC(=O)CCC[C@@H]1[C@H]2CCCN3CCC[C@H](CN1Cc1c[nH]c4ccc(Br)cc14)[C@@H]23 | 31.8 | 20.2 | 39.9 | –
COC(=O)CCC[C@@H]1[C@H]2CCCN3CCC[C@H](CN1Cc1cn(Cc4ccccc4)c4ccccc14)[C@@H]23 | 5.5 | 3.3 | 43.4 | Active
COC(=O)CCC[C@@H]1[C@H]2CCCN3CCC[C@H](CN1Cc1cn(Cc4cccc(F)c4)c4ccccc14)[C@@H]23 | 12.1 | 12.1 | 42.3 | –
COC(=O)CCC[C@@H]1[C@H]2CCCN3CCC[C@H](CN1Cc1c[nH]c4ccc(C#N)cc14)[C@@H]23 | > 50 | 15.3 | > 50 | –
COC(=O)CCC[C@@H]1[C@H]2CCCN3CCC[C@H](CN1Cc1cn(Cc4c(Cl)cccc4Cl)c4ccccc14)[C@@H]23 | 8.5 | 6.7 | 3.7 | –
